According to ChEMBL document CHEMBL2016577, “Preparation, antibacterial evaluation and preliminary structure-activity relationship (SAR) study of benzothiazol- and benzoxazol-2-amine derivatives” (Bioorg Med Chem Lett, 2012):
Converted amounts (≈) assume the structure as drawn.

Columns and labels:
Enterococcus faecalis [1] = assay: Antibacterial activity against Enterococcus faecalis ATCC 29212 after 16 hrs by broth microdilution method; type: functional; settings: ATCC 29212, 16 h
Escherichia coli [2] = assay: Antibacterial activity against Escherichia coli ATCC 29425 after 16 hrs by broth microdilution method; type: functional; settings: ATCC 29425, 16 h
Staphylococcus aureus [3] = assay: Antibacterial activity against Staphylococcus aureus ATCC 25923 after 16 hrs by broth microdilution method; type: functional; settings: ATCC 25923, 16 h
Streptococcus pneumoniae [4] = assay: Antibacterial activity against penicillin-resistant Streptococcus pneumoniae after 16 hrs by broth microdilution method; type: functional
Outline: (§1)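 Clinical isolates, including strains resistant to common antimicrobials, tested by the standard broth dilution method. The read-out is the minimum inhibitory concentration in μg/mL. Each value is representative of three independent determinations.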

Staphylococcus aureus [5] = assay: Antibacterial activity against methicillin-susceptible Staphylococcus aureus after 16 hrs by broth microdilution method; type: functional; outline: as §1
[6] = Cytotoxicity against human HEK293 cells at 64 ug/ml after 48 hrs by MTT assay; type: cell-based; settings: read-out: INH
Outline: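 HEK293 cells were exposed to compound at 64 μg/mL and assessed by standard MTT. Inhibitory rate was recorded across three independent experiments.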

Enterococcus faecalis [7] = assay: Antibacterial activity against vancomycin-resistant Enterococcus faecalis after 16 hrs by broth microdilution method; type: functional; outline: as §1
Escherichia coli [8] = assay: Antibacterial activity against Escherichia coli clinical isolate after 16 hrs by 2-fold microdilution method; type: functional
Enterococcus faecium [9] = assay: Antibacterial activity against vancomycin-susceptible Enterococcus faecium after 16 hrs by broth microdilution method; type: functional; outline: as §1
Enterococcus faecalis [10] = assay: Antibacterial activity against vancomycin-susceptible Enterococcus faecalis after 16 hrs by broth microdilution method; type: functional
Streptococcus pneumoniae [11] = assay: Antibacterial activity against penicillin-susceptible Streptococcus pneumoniae after 16 hrs by broth microdilution method; type: functional
Staphylococcus aureus [12] = assay: Antibacterial activity against methicillin-resistant Staphylococcus aureus after 16 hrs by broth microdilution method; type: functional; outline: as §1
HEK293 = assay: Cytotoxicity against human HEK293 cells after 48 hrs by MTT assay; type: cell-based; settings: HEK293, 48 h
Outline: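 Standard MTT assay in Human Embryonic Kidney 293 cells, with 64 μg/mL as the top concentration tested. IC50 came from three independent experiments.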

Enterococcus faecium [13] = assay: Antibacterial activity against vancomycin-resistant Enterococcus faecium after 16 hrs by broth microdilution method; type: functional; outline: as §1
Albumin = Albumin (Bos taurus, UniProt P02769); assay: Binding affinity to bovine serum albumin BY HPLC analysis; type: ADME; settings: cattle, isolated protein
Sequence of Albumin (P02769 whole entry): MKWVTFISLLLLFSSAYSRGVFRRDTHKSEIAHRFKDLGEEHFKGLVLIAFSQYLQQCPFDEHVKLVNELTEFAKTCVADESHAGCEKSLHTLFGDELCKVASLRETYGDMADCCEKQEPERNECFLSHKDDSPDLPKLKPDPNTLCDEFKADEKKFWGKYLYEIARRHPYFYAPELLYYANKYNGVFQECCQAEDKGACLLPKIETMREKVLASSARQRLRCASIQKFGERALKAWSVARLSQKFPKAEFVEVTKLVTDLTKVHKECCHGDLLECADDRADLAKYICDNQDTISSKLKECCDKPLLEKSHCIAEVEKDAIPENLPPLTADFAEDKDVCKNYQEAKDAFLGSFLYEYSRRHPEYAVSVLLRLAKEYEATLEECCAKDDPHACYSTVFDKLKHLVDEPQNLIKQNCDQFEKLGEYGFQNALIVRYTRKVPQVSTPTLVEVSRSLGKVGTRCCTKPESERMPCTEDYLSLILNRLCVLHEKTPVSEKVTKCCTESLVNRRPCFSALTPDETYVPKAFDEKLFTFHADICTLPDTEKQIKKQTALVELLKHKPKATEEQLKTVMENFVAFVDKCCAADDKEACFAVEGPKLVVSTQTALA
Outline: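 Compound was incubated with BSA standard solution and the bound fraction separated by centrifugal ultrafiltration. Free compound was quantified by HPLC. Binding degree = (Cb–Ca)/Cb, where Cb and Ca are the compound concentrations before and after interaction with BSA.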

Row | MIC (Enterococcus faecalis [1]) | MIC (Escherichia coli [2]) | MIC (Staphylococcus aureus [3]) | SMILES | further results
1 | 64 µg/mL (≈ 185 µM) | > 64 µg/mL | 8 µg/mL (≈ 23.1 µM) | Brc1cccc(CNCCNc2nc3ccccc3o2)c1 | 
2 | 4 µg/mL (≈ 11.4 µM) | > 64 µg/mL | 8 µg/mL (≈ 22.8 µM) | Clc1ccc(CNCCCNc2nc3ccccc3o2)c(Cl)c1 | 
3 | 2 µg/mL (≈ 5.18 µM) | 32 µg/mL (≈ 82.9 µM) | 1 µg/mL (≈ 2.59 µM) | Fc1cc2nc(NCCCNCc3ccc(Cl)c(Cl)c3)oc2cc1F | 
4 | > 64 µg/mL | > 64 µg/mL | > 64 µg/mL | c1ccc(CNCCNc2nc3ccccc3s2)cc1 | 
5 | 4 µg/mL (≈ 10.4 µM) | 32 µg/mL (≈ 83.2 µM) | 2 µg/mL (≈ 5.2 µM) | Clc1ccc2oc(NCCCNCc3ccc(Cl)c(Cl)c3)nc2c1 | 
6 | 2 µg/mL (≈ 4.99 µM) | 32 µg/mL (≈ 79.8 µM) | 4 µg/mL (≈ 9.98 µM) | Clc1ccc2nc(NCCCNCc3ccc(Cl)c(Cl)c3)sc2c1 | 
7 | 8 µg/mL (≈ 24.1 µM) | > 64 µg/mL | 16 µg/mL (≈ 48.2 µM) | Clc1ccc(CNCCCNc2nc3ccccc3s2)cc1 | 
8 | > 64 µg/mL | > 64 µg/mL | > 64 µg/mL | c1ccc(CNCCCNc2nc3ccccc3o2)cc1 | 
9 | 8 µg/mL (≈ 22.7 µM) | 32 µg/mL (≈ 90.8 µM) | 2 µg/mL (≈ 5.68 µM) | Clc1ccc(CNCCNc2nc3ccccc3s2)c(Cl)c1 | 
10 | 8 µg/mL (≈ 23.8 µM) | > 64 µg/mL | 8 µg/mL (≈ 23.8 µM) | Clc1ccc(CNCCNc2nc3ccccc3o2)c(Cl)c1 | 
11 |  |  |  | CO/N=C(\C(=O)N[C@@H]1C(=O)N2C(C(=O)O)=C(COC(C)=O)CS[C@H]12)c1csc(N)n1 [CEFOTAXIME] | MIC (Streptococcus pneumoniae [4]): 64 µg/mL (≈ 141 µM); MIC (Staphylococcus aureus [5]): 1 µg/mL (≈ 2.2 µM); MIC (Enterococcus faecalis [7]): > 64 µg/mL; MIC (Escherichia coli [8]): 0.25 µg/mL (≈ 0.549 µM); MIC (Enterococcus faecium [9]): 1 µg/mL (≈ 2.2 µM); MIC (Enterococcus faecalis [10]): 1 µg/mL (≈ 2.2 µM); MIC (Streptococcus pneumoniae [11]): 1 µg/mL (≈ 2.2 µM); MIC (Staphylococcus aureus [12]): > 64 µg/mL; MIC (Enterococcus faecium [13]): > 64 µg/mL
12 | 64 µg/mL (≈ 182 µM) | > 64 µg/mL | 32 µg/mL (≈ 90.8 µM) | Clc1ccc(CNCCNc2nc3ccccc3s2)cc1Cl | 
13 | 32 µg/mL (≈ 102 µM) | > 64 µg/mL | 16 µg/mL (≈ 51 µM) | Oc1ccc(CNCCCNc2nc3ccccc3s2)cc1 | 
14 | 8 µg/mL (≈ 21.3 µM) | 32 µg/mL (≈ 85 µM) | 16 µg/mL (≈ 42.5 µM) | Brc1cccc(CNCCCNc2nc3ccccc3s2)c1 | 
15 | 2 µg/mL (≈ 4.99 µM) | 32 µg/mL (≈ 79.8 µM) | 2 µg/mL (≈ 4.99 µM) | Clc1ccc2sc(NCCCNCc3ccc(Cl)c(Cl)c3)nc2c1 | 
16 | 4 µg/mL (≈ 10.9 µM) | 32 µg/mL (≈ 86.9 µM) | 1 µg/mL (≈ 2.72 µM) | Fc1ccc2nc(NCCCNCc3ccc(Cl)c(Cl)c3)oc2c1 | 
17 |  |  |  | CC1(C)S[C@@H]2[C@H](NC(=O)[C@H](N)c3ccccc3)C(=O)N2[C@H]1C(=O)O [AMPICILLIN] | MIC (Streptococcus pneumoniae [4]): > 64 µg/mL; MIC (Staphylococcus aureus [5]): 0.0625 µg/mL (≈ 0.179 µM); MIC (Enterococcus faecalis [7]): > 64 µg/mL; MIC (Escherichia coli [8]): 0.25 µg/mL (≈ 0.715 µM); MIC (Enterococcus faecium [9]): 0.25 µg/mL (≈ 0.715 µM); MIC (Enterococcus faecalis [10]): 0.125 µg/mL (≈ 0.358 µM); MIC (Streptococcus pneumoniae [11]): 0.125 µg/mL (≈ 0.358 µM); MIC (Staphylococcus aureus [12]): > 64 µg/mL; MIC (Enterococcus faecium [13]): > 64 µg/mL
18 | 4 µg/mL (≈ 10.9 µM) | 32 µg/mL (≈ 86.9 µM) | 1 µg/mL (≈ 2.72 µM) | Fc1ccc2oc(NCCCNCc3ccc(Cl)c(Cl)c3)nc2c1 | 
19 | 64 µg/mL (≈ 215 µM) | > 64 µg/mL | 64 µg/mL (≈ 215 µM) | COc1ccc(CNCCNc2nc3ccccc3o2)cc1 | 
20 | 8 µg/mL (≈ 22.2 µM) | 32 µg/mL (≈ 88.8 µM) | 16 µg/mL (≈ 44.4 µM) | Brc1cccc(CNCCCNc2nc3ccccc3o2)c1 | 
21 | 32 µg/mL (≈ 103 µM) | > 64 µg/mL | 32 µg/mL (≈ 103 µM) | COc1ccc(CNCCCNc2nc3ccccc3o2)cc1 | 

Row | MIC (Enterococcus faecalis [1]) | MIC (Escherichia coli [2]) | MIC (Staphylococcus aureus [3]) | SMILES | further results
22 | 64 µg/mL (≈ 195 µM) | > 64 µg/mL | 64 µg/mL (≈ 195 µM) | COc1ccc(CNCCCNc2nc3ccccc3s2)cc1 | 
23 | 64 µg/mL (≈ 177 µM) | 64 µg/mL (≈ 177 µM) | 8 µg/mL (≈ 22.1 µM) | Brc1cccc(CNCCNc2nc3ccccc3s2)c1 | 
24 | > 64 µg/mL | > 64 µg/mL | > 64 µg/mL | c1ccc(CNCCNc2nc3ccccc3o2)cc1 | 
25 | 32 µg/mL (≈ 113 µM) | > 64 µg/mL | 32 µg/mL (≈ 113 µM) | Oc1ccc(CNCCNc2nc3ccccc3o2)cc1 | 
26 | 2 µg/mL (≈ 5.2 µM) | 32 µg/mL (≈ 83.3 µM) | 1 µg/mL (≈ 2.6 µM) | Fc1ccc2nc(NCCCNCc3ccc(Cl)c(Cl)c3)sc2c1 | 
27 | 32 µg/mL (≈ 108 µM) | > 64 µg/mL | 32 µg/mL (≈ 108 µM) | Oc1ccc(CNCCCNc2nc3ccccc3o2)cc1 | 
28 | 16 µg/mL (≈ 42.1 µM) | 32 µg/mL (≈ 84.1 µM) | 8 µg/mL (≈ 21 µM) | COc1ccc2nc(NCCCNCc3ccc(Cl)c(Cl)c3)oc2c1 | 
29 | 2 µg/mL (≈ 5.71 µM) | 32 µg/mL (≈ 91.4 µM) | 16 µg/mL (≈ 45.7 µM) | Clc1ccc(CNCCCNc2nc3ccccc3o2)cc1Cl | 
30 | 32 µg/mL (≈ 101 µM) | > 64 µg/mL | 8 µg/mL (≈ 25.2 µM) | Clc1ccc(CNCCNc2nc3ccccc3s2)cc1 | 
31 | > 64 µg/mL | > 64 µg/mL | > 64 µg/mL | c1ccc(CNCCCNc2nc3ccccc3s2)cc1 | 
32 | 32 µg/mL (≈ 106 µM) | > 64 µg/mL | 8 µg/mL (≈ 26.5 µM) | Clc1ccc(CNCCNc2nc3ccccc3o2)cc1 | 
33 | 8 µg/mL (≈ 23.8 µM) | > 64 µg/mL | 16 µg/mL (≈ 47.6 µM) | Clc1ccc(CNCCNc2nc3ccccc3o2)cc1Cl | 
34 | 16 µg/mL (≈ 43.7 µM) | 32 µg/mL (≈ 87.4 µM) | 4 µg/mL (≈ 10.9 µM) | Clc1ccc(CNCCCNc2nc3ccccc3s2)cc1Cl | 
35 | 32 µg/mL (≈ 107 µM) | > 64 µg/mL | 16 µg/mL (≈ 53.4 µM) | Oc1ccc(CNCCNc2nc3ccccc3s2)cc1 | 
36 | 2 µg/mL (≈ 5.2 µM) | 32 µg/mL (≈ 83.3 µM) | 1 µg/mL (≈ 2.6 µM) | Fc1ccc2sc(NCCCNCc3ccc(Cl)c(Cl)c3)nc2c1 | 
37 | 4 µg/mL (≈ 10.1 µM) | > 64 µg/mL | 4 µg/mL (≈ 10.1 µM) | COc1ccc2nc(NCCCNCc3ccc(Cl)c(Cl)c3)sc2c1 | 
38 | 4 µg/mL (≈ 10.4 µM) | 32 µg/mL (≈ 83.2 µM) | 2 µg/mL (≈ 5.2 µM) | Clc1ccc2nc(NCCCNCc3ccc(Cl)c(Cl)c3)oc2c1 | 
39 | 16 µg/mL (≈ 50.7 µM) | > 64 µg/mL | 16 µg/mL (≈ 50.7 µM) | Clc1ccc(CNCCCNc2nc3ccccc3o2)cc1 | 
40 | 8 µg/mL (≈ 21.8 µM) | > 64 µg/mL | 8 µg/mL (≈ 21.8 µM) | Clc1ccc(CNCCCNc2nc3ccccc3s2)c(Cl)c1 | 
41 | 32 µg/mL (≈ 102 µM) | > 64 µg/mL | 32 µg/mL (≈ 102 µM) | COc1ccc(CNCCNc2nc3ccccc3s2)cc1 | 

Row | SMILES | MIC (Enterococcus faecalis [1]) | MIC (Escherichia coli [2]) | MIC (Staphylococcus aureus [3]) | further results
42 | Cl.O=c1cc(NCCCNCc2ccc(Cl)c(Cl)c2)[nH]c2ccccc12 | 0.5 µg/mL | > 64 µg/mL | 4 µg/mL | MIC (Streptococcus pneumoniae [4]): 8 µg/mL; MIC (Staphylococcus aureus [5]): 2 µg/mL; cytotoxicity at 48 h, 64 ug/ml [6]: 15%; MIC (Enterococcus faecalis [7]): 2 µg/mL; MIC (Escherichia coli [8]): > 64 µg/mL; MIC (Enterococcus faecium [9]): 1 µg/mL; MIC (Enterococcus faecalis [10]): 1 µg/mL; MIC (Streptococcus pneumoniae [11]): 4 µg/mL; MIC (Staphylococcus aureus [12]): 2 µg/mL; IC50 (HEK293): > 64 µg/mL; MIC (Enterococcus faecium [13]): 1 µg/mL
43 | Fc1cc2nc(NCCCNCc3ccc(Cl)c(Cl)c3)sc2cc1F | 1 µg/mL (≈ 2.49 µM) | 32 µg/mL (≈ 79.5 µM) | 0.5 µg/mL (≈ 1.24 µM) | Activity (Albumin): 1.4%; MIC (Streptococcus pneumoniae [4]): 4 µg/mL (≈ 9.94 µM); MIC (Staphylococcus aureus [5]): 0.5 µg/mL (≈ 1.24 µM); cytotoxicity at 48 h, 64 ug/ml [6]: 15%; MIC (Enterococcus faecalis [7]): 1 µg/mL (≈ 2.49 µM); MIC (Escherichia coli [8]): > 64 µg/mL; MIC (Enterococcus faecium [9]): 2 µg/mL (≈ 4.97 µM); MIC (Enterococcus faecalis [10]): 1 µg/mL (≈ 2.49 µM); MIC (Streptococcus pneumoniae [11]): 4 µg/mL (≈ 9.94 µM); MIC (Staphylococcus aureus [12]): 1 µg/mL (≈ 2.49 µM); IC50 (HEK293): > 64 µg/mL; MIC (Enterococcus faecium [13]): 2 µg/mL (≈ 4.97 µM)
